Laboratory results taken from ChEMBL document CHEMBL1649231, “In vitro activities of panduratin A against clinical Staphylococcus strains” (2009).

Tests used:
Assay type in all cases: functional
Mammaliicoccus sciuri [1] = test: Antimicrobial activity against methicillin-susceptible coagulase-negative Staphylococcus sciuri assessed as resistant isolates after 24 hrs by broth microdilution method
[2] = tested on: Staphylococcus haemolyticus; test: Antimicrobial activity against methicillin-susceptible coagulase-negative Staphylococcus haemolyticus assessed as susceptible isolates after 24 hrs by broth microdilution method
[3] = tested on: Staphylococcus haemolyticus; test: Antimicrobial activity against methicillin-resistant coagulase-negative Staphylococcus haemolyticus assessed as intermediate resistant isolates after 24 hrs by broth microdilution method
Staphylococcus aureus [4] = test: Antimicrobial activity against methicillin-susceptible Staphylococcus aureus after 24 hrs by broth microdilution method
Summary of the method: (§1)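 Clinical isolates came from blood, body fluids, genital secretions, pus or sputum, identified conventionally or by Vitek. MICs were run by CLSI M7-A6 broth microdilution in Mueller-Hinton broth with 5 × 10^5 CFU/ml inoculum. Agents were twofold serially diluted, starting from 10% DMSO. Drug-free and uninoculated controls were included. Plates were incubated aerobically at 37°C for 24 h; MIC is the lowest concentration giving no visible growth.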

Staphylococcus aureus [5] = test: Antimicrobial activity against methicillin-resistant Staphylococcus aureus assessed as susceptible isolates after 24 hrs by broth microdilution method
[6] = tested on: Staphylococcus epidermidis; test: Antimicrobial activity against methicillin-susceptible coagulase-negative Staphylococcus epidermidis assessed as susceptible isolates after 24 hrs by broth microdilution method
Mammaliicoccus sciuri [7] = test: Antimicrobial activity against methicillin-resistant coagulase-negative Staphylococcus sciuri assessed as susceptible isolates after 24 hrs by broth microdilution method
Staphylococcus hominis [8] = test: Antimicrobial activity against methicillin-resistant coagulase-negative Staphylococcus hominis after 24 hrs by broth microdilution method; summary of the method: as §1
Staphylococcus hominis [9] = test: Antimicrobial activity against methicillin-susceptible coagulase-negative Staphylococcus hominis assessed as susceptible isolates after 24 hrs by broth microdilution method
[10] = tested on: Staphylococcus haemolyticus; test: Bactericidal activity against methicillin-resistant coagulase-negative Staphylococcus haemolyticus after 24 hrs by plate counting method
Staphylococcus simulans [11] = test: Antimicrobial activity against methicillin-resistant coagulase-negative Staphylococcus simulans assessed as susceptible isolates after 24 hrs by broth microdilution method
[12] = tested on: Staphylococcus haemolyticus; test: Antimicrobial activity against methicillin-susceptible coagulase-negative Staphylococcus haemolyticus after 24 hrs by broth microdilution method; summary of the method: as §1
Staphylococcus simulans [13] = test: Antimicrobial activity against methicillin-susceptible coagulase-negative Staphylococcus simulans after 24 hrs by broth microdilution method; summary of the method: as §1
Staphylococcus aureus [14] = test: Antimicrobial activity against methicillin-susceptible Staphylococcus aureus assessed as susceptible isolates after 24 hrs by broth microdilution method
[15] = tested on: Staphylococcus epidermidis; test: Antimicrobial activity against methicillin-resistant coagulase-negative Staphylococcus epidermidis after 24 hrs by broth microdilution method; summary of the method: as §1
Mammaliicoccus sciuri [16] = test: Antimicrobial activity against methicillin-susceptible coagulase-negative Staphylococcus sciuri after 24 hrs by broth microdilution method; summary of the method: as §1
Staphylococcus aureus [17] = test: Antimicrobial activity against methicillin-susceptible Staphylococcus aureus assessed as resistant isolates after 24 hrs by broth microdilution method
[18] = tested on: Staphylococcus epidermidis; test: Bactericidal activity against methicillin-resistant coagulase-negative Staphylococcus epidermidis after 24 hrs by plate counting method
Mammaliicoccus sciuri [19] = test: Antimicrobial activity against methicillin-susceptible coagulase-negative Staphylococcus sciuri assessed as susceptible isolates after 24 hrs by broth microdilution method
Summary of the method: (§2)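 Clinical isolates from blood, body fluids, pus, sputum or genital secretions, identified conventionally or by Vitek, were tested alongside ATCC 29213 and ATCC 12228 controls. CLSI M7-A6 broth microdilution in Mueller-Hinton broth used twofold dilutions from a 10% DMSO solution and 5 × 10^5 CFU/ml inoculum. Drug-free and uninoculated wells served as controls; incubation was aerobic at 37°C for 24 h. MIC was the lowest concentration with no visible growth.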

Mammaliicoccus sciuri [20] = test: Bactericidal activity against methicillin-susceptible coagulase-negative Staphylococcus sciuri after 24 hrs by plate counting method
Summary of the method: (§3)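 Clinical staphylococcal isolates from patient body fluids, blood, genital secretions, pus or sputum; species by conventional methods or Vitek. Twofold dilutions in Mueller-Hinton broth, inoculum 5 × 10^5 CFU/ml, 37°C aerobic 24 h (CLSI M7-A6 microdilution). About 100 μl from each well without visible growth spread on MHA; 37°C 24 h. MBC = lowest concentration giving no growth on agar.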

Mammaliicoccus sciuri [21] = test: Antimicrobial activity against methicillin-resistant coagulase-negative Staphylococcus sciuri after 24 hrs by broth microdilution method; summary of the method: as §1
Staphylococcus simulans [22] = test: Antimicrobial activity against methicillin-susceptible coagulase-negative Staphylococcus simulans assessed as susceptible isolates after 24 hrs by broth microdilution method; summary of the method: as §2
Staphylococcus hominis [23] = test: Antimicrobial activity against methicillin-resistant coagulase-negative Staphylococcus hominis assessed as susceptible isolates after 24 hrs by broth microdilution method
[24] = tested on: Staphylococcus epidermidis; test: Antimicrobial activity against methicillin-resistant coagulase-negative Staphylococcus epidermidis assessed as resistant isolates after 24 hrs by broth microdilution method
Staphylococcus aureus [25] = test: Antimicrobial activity against methicillin-susceptible Staphylococcus aureus assessed as intermediate resistant isolates after 24 hrs by broth microdilution method
Staphylococcus simulans [26] = test: Antimicrobial activity against methicillin-resistant coagulase-negative Staphylococcus simulans assessed as intermediate resistant isolates after 24 hrs by broth microdilution method
Staphylococcus hominis [27] = test: Antimicrobial activity against methicillin-susceptible coagulase-negative Staphylococcus hominis assessed as intermediate resistant isolates after 24 hrs by broth microdilution method; conditions: pooled result: one value given for 5 cell lines, strains, targets or settings
Staphylococcus aureus [28] = test: Bactericidal activity against methicillin-susceptible Staphylococcus aureus after 24 hrs by plate counting method; summary of the method: as §3
[29] = tested on: Staphylococcus epidermidis; test: Antimicrobial activity against methicillin-resistant coagulase-negative Staphylococcus epidermidis assessed as susceptible isolates after 24 hrs by broth microdilution method
Staphylococcus aureus [30] = test: Antimicrobial activity against methicillin-resistant Staphylococcus aureus assessed as resistant isolates after 24 hrs by broth microdilution method
[31] = tested on: Staphylococcus haemolyticus; test: Antimicrobial activity against methicillin-resistant coagulase-negative Staphylococcus haemolyticus after 24 hrs by broth microdilution method; summary of the method: as §1
Mammaliicoccus sciuri [32] = test: Antimicrobial activity against methicillin-resistant coagulase-negative Staphylococcus sciuri assessed as resistant isolates after 24 hrs by broth microdilution method
Staphylococcus aureus [33] = test: Antimicrobial activity against methicillin-resistant Staphylococcus aureus assessed as intermediate resistant isolates after 24 hrs by broth microdilution method
[34] = tested on: Staphylococcus epidermidis; test: Bactericidal activity against methicillin-susceptible coagulase-negative Staphylococcus epidermidis after 24 hrs by plate counting method; summary of the method: as §3
Staphylococcus hominis [35] = test: Bactericidal activity against methicillin-susceptible coagulase-negative Staphylococcus hominis after 24 hrs by plate counting method; summary of the method: as §3
Staphylococcus simulans [36] = test: Antimicrobial activity against methicillin-susceptible coagulase-negative Staphylococcus simulans assessed as resistant isolates after 24 hrs by broth microdilution method
[37] = Staphylococcus epidermidis, 24 h

CN[C@H](CC(C)C)C(=O)N[C@H]1C(=O)N[C@@H](CC(N)=O)C(=O)N[C@H]2C(=O)N[C@H]3C(=O)N[C@H](C(=O)N[C@H](C(=O)O)c4cc(O)cc(O)c4-c4cc3ccc4O)[C@H](O)c3ccc(c(Cl)c3)Oc3cc2cc(c3O[C@@H]2O[C@H](CO)[C@@H](O)[C@H](O)[C@H]2O[C@H]2C[C@](C)(N)[C@H](O)[C@H](C)O2)Oc2ccc(cc2Cl)[C@H]1O [VANCOMYCIN]
4 µg/mL: MBC90 [10] | MBC90 [18] | MBC90 (Mammaliicoccus sciuri [20]) | MBC90 [34] | MBC90 (Staphylococcus hominis [35])
12%: Activity (Staphylococcus simulans [36])
0.25 µg/mL: MIC50 (Staphylococcus aureus [4]) | MIC50 [12] | MIC50 (Staphylococcus simulans [13]) | MIC50 (Mammaliicoccus sciuri [16]) | MBC (Staphylococcus aureus [28]; Staphylococcus aureus, 24 h)
0.125 µg/mL: MIC (Staphylococcus hominis [8]) | MIC50 (Staphylococcus hominis [8]) | MIC [15] | MIC50 [15] | MBC (Mammaliicoccus sciuri [20]; Mammaliicoccus sciuri, 24 h) | MIC (Mammaliicoccus sciuri [21]) | MIC50 (Mammaliicoccus sciuri [21]) | MIC [31] | MIC50 [31] | MBC [34, 37] | MBC (Staphylococcus hominis [35]; Staphylococcus hominis, 24 h)
1 µg/mL: MIC90 [12] | MIC90 (Staphylococcus simulans [13]) | MIC90 (Mammaliicoccus sciuri [16]) | MBC50 (Mammaliicoccus sciuri [20]) | MBC50 (Staphylococcus aureus [28]) | MBC50 [34] | MBC50 (Staphylococcus hominis [35])
0.5 µg/mL: MIC90 (Staphylococcus aureus [4]) | MBC ([10]; Staphylococcus haemolyticus, 24 h) | MBC [18, 37]
2 µg/mL: MIC90 (Staphylococcus hominis [8]) | MBC50 [10] | MIC90 [15] | MBC50 [18] | MIC90 (Mammaliicoccus sciuri [21]) | MBC90 (Staphylococcus aureus [28]) | MIC90 [31]
0%: Activity (Mammaliicoccus sciuri [1]) | Activity [3] | Activity (Mammaliicoccus sciuri [7]) | Activity (Staphylococcus simulans [11]) | Activity (Staphylococcus aureus [17]) | Activity [24] | Activity (Staphylococcus aureus [25]) | Activity (Staphylococcus simulans [26]) | Activity (Staphylococcus hominis [27]) | Activity (Staphylococcus aureus [30]) | Activity (Mammaliicoccus sciuri [32]) | Activity (Staphylococcus aureus [33])
100%: Activity [2] | Activity (Staphylococcus aureus [5]) | Activity [6] | Activity (Staphylococcus hominis [9]) | Activity (Staphylococcus aureus [14]) | Activity (Mammaliicoccus sciuri [19]) | Activity (Staphylococcus simulans [22]) | Activity (Staphylococcus hominis [23]) | Activity [29]

GENTAMICIN
73%: Activity [2] | Activity [6] | Activity (Staphylococcus hominis [9]) | Activity (Mammaliicoccus sciuri [19]) | Activity (Staphylococcus simulans [22])
7%: Activity [3] | Activity (Mammaliicoccus sciuri [7]) | Activity (Staphylococcus simulans [11]) | Activity (Staphylococcus simulans [26])
63%: Activity (Staphylococcus aureus [30])
1 µg/mL: MBC50 (Mammaliicoccus sciuri [20]) | MBC50 [34] | MBC50 (Staphylococcus hominis [35])
0.125 µg/mL: MIC50 [12] | MIC50 (Staphylococcus simulans [13]) | MIC50 (Mammaliicoccus sciuri [16])
52%: Activity (Staphylococcus aureus [14])
45%: Activity (Staphylococcus hominis [23]) | Activity [29]
27%: Activity (Mammaliicoccus sciuri [1]) | Activity (Staphylococcus simulans [36])
0.25 µg/mL: MBC [10] | MBC [18] | MBC (Mammaliicoccus sciuri [20]) | MBC [34] | MBC (Staphylococcus hominis [35])
22%: Activity (Staphylococcus aureus [33])
0%: Activity (Staphylococcus aureus [25]) | Activity (Staphylococcus hominis [27])
32 µg/mL: MIC90 [12] | MIC90 (Staphylococcus simulans [13]) | MIC90 (Mammaliicoccus sciuri [16])
0.5 µg/mL: MBC (Staphylococcus aureus [28])
4 µg/mL: MIC50 (Staphylococcus aureus [4])
8 µg/mL: MIC50 (Staphylococcus hominis [8]) | MBC50 [10] | MIC50 [15] | MBC50 [18] | MIC50 (Mammaliicoccus sciuri [21]) | MBC50 (Staphylococcus aureus [28]) | MIC50 [31]
15%: Activity (Staphylococcus aureus [5])
128 µg/mL: MBC90 [10] | MBC90 [18] | MBC90 (Staphylococcus aureus [28])
64 µg/mL: MIC90 (Staphylococcus aureus [4]) | MIC90 (Staphylococcus hominis [8]) | MIC90 [15] | MBC90 (Mammaliicoccus sciuri [20]) | MIC90 (Mammaliicoccus sciuri [21]) | MIC90 [31] | MBC90 [34] | MBC90 (Staphylococcus hominis [35])
48%: Activity (Staphylococcus aureus [17]) | Activity [24] | Activity (Mammaliicoccus sciuri [32])
